Laboratory results: PMC9159088 (Chemical Science, 2022)

Columns and labels:
[1] = target: T1, human Golgi α-mannosidase II (α-hGMII) (Homo sapiens, UniProt Q16706); experiment: 4-MU-based enzyme inhibition study, wild-type α-hGMII; assay type: biochemical; settings: SI = (α-hLM Ki)/(α-hGMII Ki), Man-α-4MU substrate
T1 sequence (Q16706 1-1144): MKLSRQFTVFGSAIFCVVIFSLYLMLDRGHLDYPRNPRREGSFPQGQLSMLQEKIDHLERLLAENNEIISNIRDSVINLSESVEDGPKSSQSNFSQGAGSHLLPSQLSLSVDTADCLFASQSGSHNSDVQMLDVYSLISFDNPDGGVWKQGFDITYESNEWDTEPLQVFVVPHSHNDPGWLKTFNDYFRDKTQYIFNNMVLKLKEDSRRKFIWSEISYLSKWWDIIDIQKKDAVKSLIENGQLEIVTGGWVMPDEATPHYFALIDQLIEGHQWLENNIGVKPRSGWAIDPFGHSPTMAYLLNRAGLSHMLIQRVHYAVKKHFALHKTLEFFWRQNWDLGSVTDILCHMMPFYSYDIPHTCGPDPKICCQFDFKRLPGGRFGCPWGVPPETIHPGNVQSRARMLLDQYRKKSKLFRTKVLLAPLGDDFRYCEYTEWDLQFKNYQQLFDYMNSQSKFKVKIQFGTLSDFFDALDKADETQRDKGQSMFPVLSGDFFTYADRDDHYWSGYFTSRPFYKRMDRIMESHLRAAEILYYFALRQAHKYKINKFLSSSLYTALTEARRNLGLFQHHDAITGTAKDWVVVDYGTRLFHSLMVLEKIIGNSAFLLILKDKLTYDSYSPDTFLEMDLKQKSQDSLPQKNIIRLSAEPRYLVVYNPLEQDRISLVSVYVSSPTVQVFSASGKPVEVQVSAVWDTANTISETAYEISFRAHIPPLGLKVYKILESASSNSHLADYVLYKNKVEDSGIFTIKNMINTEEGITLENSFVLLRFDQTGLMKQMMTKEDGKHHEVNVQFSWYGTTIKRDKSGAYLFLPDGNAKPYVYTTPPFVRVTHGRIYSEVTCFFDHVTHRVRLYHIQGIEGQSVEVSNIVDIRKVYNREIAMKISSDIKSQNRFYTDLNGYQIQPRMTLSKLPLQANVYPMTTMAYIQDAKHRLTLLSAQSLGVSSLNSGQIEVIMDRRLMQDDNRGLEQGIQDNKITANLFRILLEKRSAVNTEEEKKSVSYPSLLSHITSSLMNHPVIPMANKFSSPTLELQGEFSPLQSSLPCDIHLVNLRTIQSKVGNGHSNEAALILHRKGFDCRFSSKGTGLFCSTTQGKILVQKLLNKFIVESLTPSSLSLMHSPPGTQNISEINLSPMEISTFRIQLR

[2] = target: T2, α-hGMII (Homo sapiens, UniProt Q16706); experiment: Glycan-based; assay type: biochemical; settings: SI = (α-hLM IC50)/(α-hGMII IC50), oligosaccharide substrates
T2 sequence (Q16706 1-1144): T1 sequence (Q16706 1-1144)
Method in brief: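 The substrate for human Golgi α-mannosidase II was 2-aminobenzamide-labelled GlcNAcMan5GlcNAc2 (GlcNAcMan5-2AB), with LNnT-2AB as internal standard. Enzyme, substrate and test compound (0, 0.3, 0.1, 0.03 μM) were incubated 24 h at 37 °C. Remaining substrate was measured by UPLC fluorescence as the peak area ratio of substrate to internal standard. Ki was taken from a Lineweaver–Burk plot. SI used lysosomal α-mannosidase IC50, run the same way with Man5-2AB substrate and NA2-2AB standard.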

[3] = test system: human normal fibroblast (08C0015); experiment: Cell based selectivity assay; settings: 08C0015, 24 h treatment
[4] = test system: Huh7 xenograft tumors; experiment: Mice xenograft model of HCC; assay type: in vivo, NOD-SCID mice; settings: 30 mg kg−1 ip. twice a week
[5] = Serum biochemistry assay; assay type: in vivo, NOD-SCID mice; settings: 30 mg kg−1 ip. twice a week
Method in brief: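 Huh7 cells (5 × 106) implanted subcutaneously into left and right flanks of NOD-SCID mice. From day 7 after inoculation, test compound or reference drug given ip at 30 mg kg−1 twice a week for 34 days; bodyweight monitored. Serum AST, ALT, total bilirubin, creatinine and BUN measured for hepatorenal toxicity; significance set at P < 0.05.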

| Compound | SI: selectivity index [1] | SI: selectivity index (glycan based) [2] | increase of relative intensity of overall Man2-9GlcNAc compared to the control group [3] | signs of harm / body weight during treatment [4] | tumor growth compared to the control ([4]; P < 0.05) | side effects (hepatotoxicity and nephrotoxicity) [5] |
| --- | --- | --- | --- | --- | --- | --- |
| O[C@H]1[C@H]2[C@H](O)CCCN2C[C@H]1O [sw, swainsonine] | 4.6 | 5 | about 5 fold |  |  |  |
| CNC(=O)c1cc(Oc2ccc(NC(=O)Nc3ccc(Cl)c(C(F)(F)F)c3)cc2)ccn1 [Sorafenib, sorafenib] |  |  |  | neither mice injected with 8b-3 nor sorafenib exhibited signs of harm or decreased body weight | significant reduction in tumor growth | no serious side effects including hepatotoxicity and nephrotoxicity were observed |
